Experimental data pooled from the literature.
Medium: plasma
Route: intravenous

SMILES | system | setting | clearance
Cc1cc(S(=O)(=O)NC2CC(N3CCN(CC4CCN(c5cccc6c5n(C)c(=O)n6C5CCC(=O)NC5=O)CC4)C4(CC4)C3)C2)ccc1Nc1ncc(C(F)(F)F)c(N2CCC[C@](C)(O)C2)n1 (stereo partly drawn) | rat | 2 mg/kg | 35 mL/min/kg
COc1ccc(N(Cc2csc(-c3ccccc3)n2)C(=O)CCCCCC(=O)NO)cc1 | female Sprague-Dawley rat | 5 mg/kg | 6810 mL/min/kg
Cc1nc(Nc2ncc(C(=O)Nc3c(C)cccc3Cl)s2)cc(N2CC[C@H](N)C2)n1 | male Sprague-Dawley rat | 1 mg/kg | 51.7 mL/min/kg
C[C@H]1CN(c2ccc(C3CCC(=O)NC3=O)cc2F)CCN1CC12CCC(NS(=O)(=O)c3ccc(Nc4ncc(C(F)(F)F)c(N5CCC[C@](C)(O)C5)n4)c(F)c3)(CC1)CO2 (stereo partly drawn) | rat | 2 mg/kg | 18 mL/min/kg
Cc1nc(Nc2ncc(C(=O)Nc3c(C)cccc3Cl)s2)cc(N2CCN(CCO)CC2)n1 | male Sprague-Dawley rat | 1 mg/kg | 21.7 mL/min/kg
O=C1CCC(N2Cc3cc(C4CCN(Cc5ccccc5)CC4)ccc3C2=O)C(=O)N1 (stereo not drawn) | male Sprague-Dawley rat | 1 mg/kg | 51.4 mL/min/kg
O=c1c(NCCc2cccc(Cl)c2)c(Nc2ccc(Cl)cc2)c1=O | male Sprague-Dawley rat | 1 mg/kg | 29.3 mL/min/kg
COc1ccc(-c2coc3cc(O)cc(O)c3c2=O)cc1 | rat | 2 mg/kg | 48.9 mL/min/kg
[2H]c1cc(C)c(NC(=O)c2cnc(Nc3cc(N4CCC(O)CC4)nc(C)n3)s2)c(Cl)c1 | male Sprague-Dawley rat | 1 mg/kg | 33.3 mL/min/kg
CNS(=O)(=O)c1ccc(Nc2ncc3cc(Cl)c(=O)n(C4CCCC4)c3n2)c(C)c1 | rat | 2 mg/kg | 50 mL/min/kg
C=CCn1c(=O)c2cnc(Nc3ccc(N4CCN(C)CC4)cc3)nc2n1-c1ccc2c(n1)[C@@](O)(CC)CC2 | rat | 3 mg/kg | 33 mL/min/kg
COc1cc(-c2cc(C(C)=O)n3ccccc23)c(OC)cc1Cn1ccnc1 | male Sprague-Dawley rat | 5 mg/kg | 20.1 mL/min/kg
